ASAP1 inh: inhibitors of human ASAP1 ArfGAP activity. inhibition, % at 16.5 µM. AID 624377. 0.19% of 360,000 active. ASAP1-stimulated ARF1 GTP hydrolysis, GDP FP detection. Q9ULH1; in the data active = inhibition above about 25%
Target sequence (Q9ULH1 325-724 limits assumed): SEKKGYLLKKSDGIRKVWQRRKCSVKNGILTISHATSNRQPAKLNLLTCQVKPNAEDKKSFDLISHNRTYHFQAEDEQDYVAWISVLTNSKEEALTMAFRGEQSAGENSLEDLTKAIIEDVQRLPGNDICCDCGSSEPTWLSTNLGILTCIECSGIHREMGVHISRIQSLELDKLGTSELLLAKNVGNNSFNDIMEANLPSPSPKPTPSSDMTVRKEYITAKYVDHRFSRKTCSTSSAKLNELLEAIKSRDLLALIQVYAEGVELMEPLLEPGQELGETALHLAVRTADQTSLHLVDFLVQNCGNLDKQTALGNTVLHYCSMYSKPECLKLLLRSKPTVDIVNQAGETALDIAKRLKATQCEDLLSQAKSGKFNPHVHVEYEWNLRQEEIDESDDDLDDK
ARFGAP1 inh: rat ARFGAP1 inhibition | Arfgap1-stimulated ARF1 GTP hydrolysis, GDP FP detection | inhibition, % at 16.5 µM | 0.26% of 360,000 active | AID 651572;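 active = inhibition above a per-plate limit, mean inhibition of low control wells plus 3 SD, cut at about 25% in these data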
Target sequence (Q62848 1-136 limits assumed): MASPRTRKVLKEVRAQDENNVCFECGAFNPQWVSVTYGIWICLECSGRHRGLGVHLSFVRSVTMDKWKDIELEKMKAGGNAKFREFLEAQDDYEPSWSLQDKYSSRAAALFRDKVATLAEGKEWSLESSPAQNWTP
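Material: rat Arfgap1 GAP domain (His6, aa 1-136), purified enzyme. Also added: human ARF1(Δ1-17)-GTP substrate. Compound dosing: 16.5 µM single point, 1.26% DMSO. Timing: enzyme reaction 120 min at 25 °C after 20 min preincubation. Signal: GDP detection by fluorescence polarization. Read-out basis: percent inhibition of GAP-stimulated GDP formation, scaled between DMSO and no-Arfgap1 medians.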
MsrA inh: inhibits bovine methionine sulfoxide reductase A. 0.75% of 360,000 active. AID 651718. inhibition, % at 15.5 µM. purified bovine MsrA, absorbance read-out
MsrA act: bovine methionine sulfoxide reductase A activation. 0.3% of 360,000 active. activation, % at 10.6 µM. AID 602163. purified bovine MsrA, absorbance read-out; in the data active = activation above about 7.5%
MsrA inh confirm: confirmation of bovine MsrA inhibitors | shares compounds with MsrA inh | purified bovine MsrA, absorbance read-out | inhibition, % at 15.5 µM | 41% of 2,300 active | AID 651822;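 also: coupled to thioredoxin reductase with NADPH and selenocystamine and DMSO as substrate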
Large screens that a line does not name were inactive (follow-up assays come after a bar, where shown). Rows were chosen to be rich in hits. Some 1.4% of all compounds tested hit in one or more screens of this group. Rule as the data show it, unless noted: active = inhibition above about 4.5%; inactive = the rest.

O=C(NN=Cc1ccc(OC(F)F)cc1)c1ccc(NS(=O)(=O)c2cccs2)cc1	MsrA inh 5.5 | MsrA inh confirm inactive
O=C(N/N=C/c1ccc(N2CCOCC2)cc1)c1ccccc1NS(=O)(=O)c1cccs1	MsrA inh 8.0 | MsrA inh confirm 7.0
Nc1nnc(CC(=O)N/N=C/c2ccc(-c3cccc(C(=O)O)c3)o2)s1	MsrA inh 5.2 | MsrA inh confirm 4.9
O=Cc1cnc(N2CCCCC2)s1	MsrA inh 5.0 | MsrA inh confirm 6.9
O=C(NCc1ccco1)/C(=C/C=C\c1ccccc1)NC(=O)c1ccc(Br)o1	MsrA inh 5.0 | MsrA inh confirm inactive
COc1ccc(OCC(=O)OCC(=O)c2ccc(OC)c(F)c2)cc1	none
C/C(=N\NC(=O)c1ccco1)c1ccc(NC(=O)C(F)(F)F)cc1	none
COc1cccc(C(=O)Nc2ccc(NC(=O)C3C4C=CC(C4)C3C(=O)O)cc2)c1 (configuration not stated)	none
O=C(O)c1cccc(-c2ccc(/C=N/NC(=O)c3cccnc3)o2)c1	MsrA inh 5.9 | MsrA inh confirm 6.7
CN(C)CCN(Cc1cc2cc3c(cc2[nH]c1=O)OCCO3)C(=S)NCC1CCCO1 (configuration not stated)	MsrA inh 5.2 | MsrA inh confirm inactive
CC(Sc1ncc(C(F)(F)F)cc1Cl)C(=O)NC(N)=O (configuration not stated)	MsrA inh 19 | MsrA inh confirm 15
COCCN1C(=O)C(=O)/C(=C(/O)c2ccc(S(=O)(=O)N3CCOCC3)cc2)C1c1cccc([N+](=O)[O-])c1 (configuration not stated)	none (no result: ASAP1 inh, ARFGAP1 inh, MsrA inh)
CCOC(=O)c1cccc(-c2ccc(C=O)o2)c1	none
CC(CN(C)Cc1ccccc1)OC(=O)c1ccccc1F (configuration not stated)	none
Cc1c(C)c(C)c(S(=O)(=O)N2CCSCC2)c(C)c1C	none
COCc1cc(N2CCN(C(=O)OC(C)(C)C)C[C@H]2C)ccc1Br	none (no result: MsrA act)
O=C(c1nc2ccccn2c1CN1CCCC(OCc2ccccc2)C1)N1CCCC1 (configuration not stated)	none
NNC(=O)c1c[nH]c2ccc(OCc3ccccc3)cc12	none
COc1ccc(C(=O)N/N=C/c2cccnc2)cc1	none
COC(=O)c1cc2cc(Cl)ccc2nc1SC	none
CCN(CC)CCOC(=O)c1ccc(NC(=O)/C=C/c2cccs2)cc1	MsrA inh 5.5 | MsrA inh confirm inactive
CC1=C(C(=O)Nc2cccc(C)c2C)C(c2cccs2)NC(=S)N1 (configuration not stated)	none
CCOc1ccc(S(=O)(=O)N(C)CC(=O)NCc2ccccn2)cc1Cl	none
CN(C)/C=C1\N=C(c2ccccc2)OC1=O	MsrA inh 8.9 | MsrA inh confirm 6.0
CC1=N/C(=C\c2ccc3c(c2)OCO3)C(=O)N1c1ccc(C(=O)O)cc1	MsrA inh 5.6 | MsrA inh confirm inactive
O=S1(=O)N=C(N2CCc3ccccc3C2)c2ccccc21	none
CCOC(=O)/C(=C\C=C\c1ccccc1)NC(=O)c1ccccc1	MsrA inh 6.8 | MsrA inh confirm 6.1
Cc1ccc(-n2c(SCC(N)=O)nc3c(oc4ccccc43)c2=O)cc1	none
CN(C)/C(CN1CCN(C=O)CC1)=C1\N=C(c2ccccc2)OC1=O	MsrA inh 6.0 | MsrA inh confirm 5.3
COC(=O)c1[nH]c2cc(OC)c(OC)cc2c1NC(=O)Oc1ccccc1	MsrA inh 5.0 | MsrA inh confirm inactive
CCN1C(=O)N[C@@H](c2ccccc2)[C@@H](C(=O)OC)[C@H]1C	none
Cc1nc2c(=O)n(C)c(=O)n(C)c2nc1Cl	MsrA inh 4.7 | MsrA inh confirm inactive
CC(C)CCCN1C(N(C)C)=NC[C@@H]1Cc1ccccc1	none
Cc1nnc(C)n1/N=C/c1ccc(-c2ccccc2Cl)o1	MsrA inh 5.2 | MsrA inh confirm 4.9
CC1C(=O)NN=C1C(=O)N/N=C\C(Br)=C\c1ccccc1 (configuration not stated)	MsrA inh 5.7 | MsrA inh confirm inactive
COc1ccc2c(c1)c(C(=O)N/N=C/c1ccc(O)c(O)c1)c(C)n2C	MsrA inh 5.5 | MsrA inh confirm inactive
CCN1C(=O)/C(=C\N(C(C)=O)c2ccccc2)OC1=S	MsrA inh 6.7 | MsrA inh confirm 5.0
Cn1nc(C(C)(C)C)c([N+](=O)[O-])c1C(=O)NC1CCCCC1	none
CCN(CC)c1ccc(C=NCCc2ccc(S(N)(=O)=O)cc2)cc1	MsrA inh 4.7 | MsrA inh confirm inactive
CC(=O)Nc1ccc2nc(-c3ccco3)[nH]c2c1	none
CCOC(=O)C1=Nc2ccccc2C1=[N+]=[N-]	MsrA inh 5.7 | MsrA inh confirm inactive
CCCCn1c(SCC(=O)NNC(=O)c2ccco2)nnc1-c1ccco1	none
NC(=O)N/N=C/c1ccc(-c2ccc(S(=O)(=O)Nc3ncccn3)cc2)o1	MsrA inh 5.7 | MsrA inh confirm 6.4
Oc1ccc(/C=N/NC(=S)Nc2cccnc2)cc1O	none
O=C1CN(C(=O)c2ccccc2)C(c2ccccc2)c2cc(F)ccc2N1 (configuration not stated)	none
Cc1ccc2nc(N3CCN(c4ccccc4F)CC3)c(C=O)c(=O)n2c1	none
COc1cc2c(cc1OC)C(=O)C(c1ccc3c(c1)OCO3)CC2 (configuration not stated)	none
CC(C)NC[C@H](O)COc1ccc(CC(N)=O)cc1	none
Cn1c(NC(=O)/C=C/c2ccccc2)cc(=O)n(C)c1=O	none
CN(CC(=O)Nc1ccc(Cl)cc1)C(=O)CNC(=O)c1ccc(Br)o1	none
CCOC(=O)C1CCCN(C(=O)c2cnn3c(C(F)(F)F)cc(-c4ccccc4)nc23)C1 (configuration not stated)	MsrA inh 5.3 | MsrA inh confirm inactive
CCCS(=O)(=O)NC(=O)C1(C)CCCN(C(=O)c2ccc(C#N)cc2)C1 (configuration not stated)	none
Cc1nn(Cc2ccc(Cl)cc2)c(=O)n1N(C)c1ncc(C(F)(F)F)cc1Cl	MsrA inh 15.0 | MsrA inh confirm 12.7
COc1ccc(N=Cc2ccc(N(CCC#N)CCC#N)cc2)cc1	MsrA inh 4.9 | MsrA inh confirm 4.9
CCOC(=O)N/N=C/c1ccc(N(CC)CC)cc1O	MsrA inh 6.1 | MsrA inh confirm 6.3
C/C(=N\NC(=O)c1ccncc1)c1cc2ccccc2o1	none
Nc1ccc(C(=O)CC(=O)Nc2ccc(Cl)cc2)cc1	MsrA inh 5.0 | MsrA inh confirm inactive
CCOC(=O)c1sc(N(Cc2ccccc2)C(=O)COC(=O)c2ccccc2O)nc1C	none
Nc1nc2nccc(-c3ccco3)n2n1	MsrA inh 6.1 | MsrA inh confirm inactive
CCc1ccccc1N(CC(=O)NC(C)c1ccccc1)S(C)(=O)=O (configuration not stated)	none
CCN1CCN(Cc2ccc(NC(=O)c3ccc(C)c(NC(=O)C(=O)c4c[nH]c5ccccc45)c3)cc2C(F)(F)F)CC1	none
